Screening results (PubChem)
NF-kB neuron act: raises NF-kB expression in human neuronal cells; AID 1239; NF-kB reporter expression; stronger effect = higher value; fold change at 12.5 µM; hit rate 1.6% among 190,000; in the data active means fold change above about 3.3
FLuc inhib CS: Photinus pyralis luciferase inhibition counter-screen; P08659; ATPLite firefly luciferase biochemical luminescence, 10 min; inhibition, % at 10 µM; hit rate 1.5% among 200,000; AID 1006;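 active means inhibition above about 50% when tested at 10 µM, limit read from the data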
Target sequence (P08659 whole entry, looked up): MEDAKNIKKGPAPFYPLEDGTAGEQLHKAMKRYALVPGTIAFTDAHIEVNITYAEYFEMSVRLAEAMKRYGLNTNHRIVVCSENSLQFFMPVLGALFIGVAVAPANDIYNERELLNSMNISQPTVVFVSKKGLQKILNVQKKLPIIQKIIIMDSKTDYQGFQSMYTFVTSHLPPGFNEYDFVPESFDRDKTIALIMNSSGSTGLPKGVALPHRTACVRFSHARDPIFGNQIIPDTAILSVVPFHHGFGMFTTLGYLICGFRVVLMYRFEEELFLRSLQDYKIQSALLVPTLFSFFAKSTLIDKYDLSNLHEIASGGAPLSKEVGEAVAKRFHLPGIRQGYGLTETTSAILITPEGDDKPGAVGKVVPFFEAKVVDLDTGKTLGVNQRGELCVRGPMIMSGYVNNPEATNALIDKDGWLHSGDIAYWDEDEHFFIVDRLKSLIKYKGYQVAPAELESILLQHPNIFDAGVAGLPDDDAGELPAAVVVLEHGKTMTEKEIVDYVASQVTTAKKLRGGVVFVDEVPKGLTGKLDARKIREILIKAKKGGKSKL
FLuc act counter: affects firefly luciferase, flagging false hits in luciferase stimulation screens; P08659; ATPlite luciferase biochemical, luminescence, 10 min; 0 = ATP-free wells, 1 = DMSO control; activation factor at 10 µM; 200,000 tested, under 10 active;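 active means luciferase activation factor, scaled between plate controls, of at least 2 with compound at 10 µM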
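Material: Luciferase/luciferin reagent mix; Doses: test compounds dosed from 2 mM stocks in 100% DMSO; Schedule: 10 min incubation after luciferase reagent addition, room temperature; Measured by: luminescence from luciferase reaction; Read-out: luminescence gain marking luciferase activators.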
APP 5'UTR act: activates APP 5'UTR luciferase reporter | SH-SY5Y APP 5'UTR luciferase reporter, luminescence; zero percent = DMSO vehicle wells | activation, % at 2 µM | hit rate 1% among 190,000 | AID 1276;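 active means activation above a set limit, based on mean plus 3 SD of controls, cut at about 140% in these data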
STAT1 activator: STAT1 signaling activation; NIH 3T3 STAT1-luciferase reporter, IFN-gamma, luminescence; 100% = IFN-gamma alone, no compound; activation (% of control), % at 5.5 µM; hit rate 2.6% among 200,000; AID 932;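 active means activation above the screen-wide mean activation plus 3 SD, cut at about 130% in these data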;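 further: raw ratio to IFN-gamma control signal so 100% means no change and 0% no light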
STAT1 activ conf: confirmation of STAT1 signaling activators; shares compounds with STAT1 activator; activation (% of control), % at 5.7 µM; hit rate 97% among 1,200; NIH 3T3 STAT1-luciferase reporter, IFN-gamma potentiation, luminescence; 100% = IFN-gamma EC80 alone, no compound;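 active means activation above a set limit carried over from the earlier primary STAT1 screen, cut at about 140% in these data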;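 further: simple ratio to median IFN-gamma plus DMSO wells so 0% means no light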
NFkB act: NF-kappaB activation in STAT1 activator counter-screen | shares compounds with STAT1 activator | HEK293T NF-kB luciferase reporter, TNF-alpha stimulated, luminescence; 100% = TNF-alpha with vehicle only | activation (% of control), % at 5.7 µM | hit rate 43% among 1,200 | AID 1306;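 active means activation above the mean of solvent-only control wells plus 3 SD, set per campaign, cut at about 130% in these data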;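 further: TNF-alpha given at a submaximal dose yielding about 80% of full reporter signal; values are well signal over median control so 100% means no change and 0% no light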
STAT3 act STAT1c: activates human STAT3, counter-screen to STAT1 activators. activation (% of control), % at 5.7 µM. shares compounds with STAT1 activator. hit rate 46% among 1,200. U3A cells STAT3-luciferase reporter, IL-6, luminescence; cells lack STAT1; 100 = IL-6 alone, no compound effect;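 active means activation above the solvent-only control well mean plus 3 SD, set per plate batch, cut at about 110% in these data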;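 further: 0% = no luminescence and 100% = median IL-6 plus DMSO wells; higher means more STAT3 reporter activation so hits are non-selective activators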
Active calls of the source: *; nt = no result shown. Most compounds without a hit are left out; they make up all but 4.1% or so of the library.

SMILES | NF-kB neuron act | FLuc inhib CS | FLuc act counter | APP 5'UTR act | STAT1 activator | STAT1 activ conf | NFkB act | STAT3 act STAT1c
O=C1CCCc2nc3c(cc21)C(O)Oc1c-3ccc2ccccc12 (stereo not drawn) | 2.24 | -2.3 | 1 | 157.4* | 185.7* | 216.2* | 143.5* | 106.2
O=C(COc1ccc([N+](=O)[O-])cc1)NCCC1=CCCCC1 | 0.95 | -4.1 | 1 | -6.2 | 104.5 | nt | nt | nt
O=C1CC(c2ccccc2)CN1C(=O)c1cncc(Br)c1 (stereo not drawn) | 1.41 | -4.8 | 1 | -12.6 | 96.5 | nt | nt | nt
CCOC(=O)c1sc2nc(-c3ccccc3)ccc2c1N | 2.25 | 82.1* | 0.2 | 174.2* | 173.8* | 271.6* | 119.2 | 94.1
O=C(Nc1ccc2oc(-c3ccc(Cl)c(Cl)c3)nc2c1)c1ncn[nH]1 | 1.09 | -2.1 | 1 | 24.6 | 113.7 | nt | nt | nt
O=C(CN1CCOCC1)Nc1ccccc1Sc1ccc(Cl)cc1 | 0.28 | -9.4 | 1.1 | -4.5 | 110.0 | nt | nt | nt
Cc1noc(C)c1COC(=O)c1ccc(-c2nc3ccccc3s2)s1 | 2.88 | 3.9 | 1 | 15.4 | 112.7 | nt | nt | nt
Cc1cccc(C(=O)NC(=S)Nc2ccc(S(=O)(=O)N3CCCCC3)cc2)c1 | 1.35 | -1.9 | 1 | -8.9 | 92.1 | nt | nt | nt
O=C1NNC(=O)C2C3C=CC(C4CC34)C12 (stereo not drawn) | 1.07 | -0.7 | 1 | -0.1 | 105.4 | nt | nt | nt
C=CCNc1nc(-c2ccc([N+](=O)[O-])cc2)cs1 | 3.96* | 29.3 | 0.7 | 72.2 | 151.1* | 194.3* | 135.8* | 87.6
Cc1sc(NC(=O)c2ccc(F)cc2)c(CN2CCCCCC2)c1C | 1.35 | -2.2 | 1 | 46.2 | 131.2* | nt | nt | nt
COc1ccc(-c2csc(N3C(=O)CNC3=S)n2)cc1 | 5.35* | 28.4 | 0.7 | 204.5* | 179.2* | 260.4* | 113.6 | 104.1
CC(C)COc1ccc(-c2cc(C(=O)NN)[nH]n2)cc1 | 1.71 | 6.9 | 0.9 | 33.1 | 152.9* | 128.2 | 112.1 | 106.8
Cc1[nH]c2ccccc2c1C(c1ccccn1)N1CCCC1 (stereo not drawn) | 0.94 | -4.5 | 1 | 4.6 | 102.1 | nt | nt | nt
CC(C)C(C(=O)NC1=NCCS1)c1ccc(Cl)cc1 (stereo not drawn) | 1.14 | 1.8 | 1 | 3.8 | 99.9 | nt | nt | nt
Clc1ccc(-c2cnn3c(-c4ccncc4)ccnc23)cc1 | 3.59* | 67.9* | 0.3 | 221.2* | 156.9* | 236.7* | 131.7 | 109.0
CCOc1ccc2nc(N3CCOCC3)nc(C)c2c1 | 3.84* | 24.2 | 0.8 | 130.0 | 154.9* | 181.3* | 130.4 | 110.5
Cc1ccc(Nc2cc(C)nc(NCc3ccccc3)n2)cc1 | 0.76 | 1.6 | 1 | nt | 85.2 | nt | nt | nt
Brc1ccc(-c2nnc(-c3ccccc3Br)o2)cc1 | 0.93 | 46.4 | 0.5 | 169.4* | 164.3* | 216.2* | 137.9* | 102.1
CC(C)CNC(=O)COc1cccc(C(=O)NCc2ccccc2)c1 | 0.92 | 0.5 | 1 | 4.6 | 95.4 | nt | nt | nt
COc1ccc(Cn2c(C3CC3)nc3ccc(NC(=O)c4ccco4)cc3c2=O)cc1 | 1.34 | -6.7 | 1.1 | 102.1 | 151.5* | 183.0* | 133.1 | 140.1*
Cc1cccc(NCc2nnc(-c3ccccc3)o2)c1C | 1.26 | -3.0 | 1 | 20.2 | 97.7 | nt | nt | nt
COc1ccc(NC(=S)N2CCCC2c2ccc(OC)c(OC)c2)cc1 (stereo not drawn) | 0.94 | -5.1 | 1.1 | 17.2 | 92.7 | nt | nt | nt
O=C(Nc1ncc(Cc2ccccc2Cl)s1)C1CCCO1 (stereo not drawn) | 3.89* | 6.1 | 0.9 | 70.2 | 150.8* | 166.5* | 133.9* | 148.8*
O=C(O)c1ccc(N/N=C/C=C/c2ccccc2[N+](=O)[O-])cc1 | 0.87 | 0.9 | 1 | 112.9 | 163.3* | 177.3* | 139.3* | 129.2*
SMILES | NF-kB neuron act | FLuc inhib CS | FLuc act counter | APP 5'UTR act | STAT1 activator | STAT1 activ conf | NFkB act | STAT3 act STAT1c
COc1ccccc1NC(CC(=O)c1ccccc1)C(=O)OCC(=O)c1ccc(Br)cc1 (stereo not drawn) | 0.84 | -2.7 | 1 | 116.6 | 156.2* | 182.8* | 115.8 | 99.3
COc1cc(/C=N/Nc2cccc(C)c2)ccc1OC(=O)c1ccco1 | 1.6 | -4.5 | 1 | 3.6 | 95.5 | nt | nt | nt
CSC(=S)N/N=C(\C)c1ccc(Br)cc1 | 1.04 | -3.9 | 1 | -5.0 | 102.3 | nt | nt | nt
Cc1ccc(Nc2nnc(SCC(=O)NCCN3C(=O)CSC3=O)s2)cc1 | 1.42 | 46.0 | 0.5 | 32.5 | 102.1 | nt | nt | nt
CCC1(c2ccc(F)cc2)NC(=O)N(CC(=O)Nc2ccc(-c3nc4ccc(C)cc4s3)cc2)C1=O (stereo not drawn) | 1.06 | 27.4 | 0.7 | 214.0* | 169.4* | 201.4* | 133.0 | 112.5*
COc1cc(OC)nc(-n2ncc(Br)c(Br)c2=O)n1 | 1.07 | -6.1 | 1.1 | -94.1 | 240.4* | 272.6* | 86.7 | 95.2
COc1ccc2[nH]c(=O)c(C(c3nnnn3C3CCCC3)N3CCN(Cc4ccc5c(c4)OCO5)CC3)cc2c1 (stereo not drawn) | 0.96 | -5.2 | 1.1 | -4.9 | 90.3 | nt | nt | nt
O=C(Nc1ccc(NC(=S)NC(=O)c2cccs2)cc1)c1ccco1 | 1.01 | -5.9 | 1.1 | 2.9 | 100.4 | nt | nt | nt
CCOC(=O)N/C(N)=N/c1nc2ccccc2s1 | 7.03* | 40.0 | 0.6 | 199.3* | 166.4* | 210.3* | 124.6 | 98.6
COc1ccccc1CCc1nnc(CCC(=O)N(C)Cc2cccc3cnccc23)o1 | 2.08 | -1.4 | 1 | 37.9 | 131.0* | nt | nt | nt
C/C(=N\NC(=O)c1ccc(Br)cc1)c1ccccc1 | 5.69* | 49.9 | 0.5 | 96.8 | 158.7* | 194.9* | 128.0 | 109.5
O=C1CC(/C=C/c2ccc(Cl)cc2)=Nc2ccccc2N1 | 3.65* | 47.5 | 0.5 | 121.7 | 176.9* | 198.4* | 145.4* | 120.4*
O=C(/C=C/c1ccccc1)Nc1ccc(N2CCCCC2)cc1 | 1.05 | 15.8 | 0.8 | 84.0 | 150.9* | 168.0* | 125.1 | 104.6
Cc1cc(C=C2C(=O)c3ccccc3C2=O)c(C)n1-c1ccc(Cl)cc1 | 1.22 | 18.7 | 0.8 | 5.9 | 100.0 | nt | nt | nt
CC(C)Oc1ccc2c(=O)c(-c3ccccc3)coc2c1 | 9.49* | 60.6* | 0.4 | 162.8* | 155.9* | 219.1* | 122.3 | 89.7
O=C(O)CCS(=O)(=O)c1ccccc1Cl | 0.9 | -3.5 | 1 | 10.2 | 97.2 | nt | nt | nt
C=C(C)CSc1nncn1/N=C/c1ccc(OC)cc1 | 2.46 | 3.7 | 1 | 33.2 | 153.3* | 165.4* | 129.6 | 128.4*
CCCn1c(=O)c2c(nc3n2CCS3)n(C)c1=O | 1.11 | -8.3 | 1.1 | 12.3 | 101.9 | nt | nt | nt
